Data from paper PMC2659690 (Molecular Pharmaceutics, 2008).
Where a SMILES comes first, the peptide text is derived from it. [ ]: non-standard residue; d: D form. Sar = CNCC(=O)O

Assays:
Chemical stability = assay type: physicochemical; conditions: pH 7.4 phosphate buffer, 37 °C; mean ± SD, n = 3
[1] = Stability in human plasma; assay type: in vitro ADME; conditions: undiluted human plasma, 37 °C; mean ± SD, n = 3
Caco-2 cell homogenates = assay: Enzymatic stability in Caco-2 cell homogenate; assay type: in vitro ADME, human; conditions: 500 μg/mL protein, 37 °C, mean ± SD, n = 3
AsPC-1 cell homogenates = assay: Enzymatic stability in AsPC-1 cell homogenate; assay type: in vitro ADME, human; conditions: 500 μg/mL protein, 37 °C, mean ± SD, n = 3
Capan-2 cell homogenates = assay: Enzymatic stability in Capan-2 cell homogenate; assay type: in vitro ADME, human; conditions: 500 μg/mL protein, 37 °C, mean ± SD, n = 3
thymidine phosphorylase = biological target: T1, thymidine phosphorylase (Homo sapiens, UniProt P19971); assay: Resistance to metabolism by thymidine phosphorylase; assay type: in vitro ADME; conditions: 200 μM substrate, TP 2.0 ng/μL, phosphate buffer pH 7.0, 37 °C; mean ± SD, n = 3
T1 sequence (P19971 11-482): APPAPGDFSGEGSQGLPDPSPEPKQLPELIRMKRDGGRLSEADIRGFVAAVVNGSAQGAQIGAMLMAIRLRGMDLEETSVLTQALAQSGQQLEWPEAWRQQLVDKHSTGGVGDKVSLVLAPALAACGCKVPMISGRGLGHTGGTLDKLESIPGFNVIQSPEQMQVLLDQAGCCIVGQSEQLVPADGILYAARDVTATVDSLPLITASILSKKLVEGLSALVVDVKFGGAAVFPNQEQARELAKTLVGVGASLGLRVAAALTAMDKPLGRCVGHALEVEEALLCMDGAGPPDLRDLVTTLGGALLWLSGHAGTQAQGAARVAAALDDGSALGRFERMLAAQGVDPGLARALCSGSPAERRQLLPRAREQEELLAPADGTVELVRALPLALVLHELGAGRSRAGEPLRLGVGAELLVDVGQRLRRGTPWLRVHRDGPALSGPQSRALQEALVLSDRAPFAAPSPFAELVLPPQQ

PEPT1 [2] = biological target: T2, PEPT1 (Homo sapiens, UniProt P46059); assay: [3H]Gly-Sar uptake inhibition in Caco-2 cells; assay type: cell-based
T2 sequence (P46059 1-708): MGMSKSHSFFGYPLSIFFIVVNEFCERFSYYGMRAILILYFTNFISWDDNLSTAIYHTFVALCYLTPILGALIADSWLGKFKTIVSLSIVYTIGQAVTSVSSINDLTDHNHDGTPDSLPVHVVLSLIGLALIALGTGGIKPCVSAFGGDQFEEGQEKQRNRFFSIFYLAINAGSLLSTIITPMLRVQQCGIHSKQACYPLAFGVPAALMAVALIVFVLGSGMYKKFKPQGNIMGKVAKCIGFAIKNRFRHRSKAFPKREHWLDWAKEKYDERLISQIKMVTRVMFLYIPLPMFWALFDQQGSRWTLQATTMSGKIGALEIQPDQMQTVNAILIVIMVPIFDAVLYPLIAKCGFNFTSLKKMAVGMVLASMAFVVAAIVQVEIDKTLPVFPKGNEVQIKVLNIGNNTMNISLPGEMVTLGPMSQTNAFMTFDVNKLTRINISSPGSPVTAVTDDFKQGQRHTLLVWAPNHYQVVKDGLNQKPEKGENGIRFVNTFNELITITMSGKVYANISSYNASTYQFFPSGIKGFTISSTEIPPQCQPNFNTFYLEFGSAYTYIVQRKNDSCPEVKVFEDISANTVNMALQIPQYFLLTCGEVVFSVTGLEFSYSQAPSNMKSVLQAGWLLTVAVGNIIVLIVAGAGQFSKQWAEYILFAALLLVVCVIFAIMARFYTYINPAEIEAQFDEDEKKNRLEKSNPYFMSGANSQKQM

PEPT1 [3] = biological target: T2, PEPT1; assay: [3H]Gly-Sar uptake inhibition in AsPC-1 cells; assay type: cell-based
PEPT1 [4] = biological target: T2, PEPT1; assay: [3H]Gly-Sar uptake inhibition in Capan-2 cells; assay type: cell-based
Capan-2 cell monolayers = assay: Apical-to-basolateral permeability across Capan-2 monolayers; assay type: in vitro ADME, human; conditions: 1 mM verapamil (efflux pump inhibitor); data not shown
[5] = Apical-to-basolateral permeability across Caco-2 monolayers; assay type: in vitro ADME; conditions: human
AsPC-1 cells = assay: Cell proliferation; assay type: cell-based; conditions: Homo sapiens, ASPC1, pH 6, read-out: GI50 AsPC-1
In short: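 AsPC-1 cells (passages 63-65) were grown antibiotic-free in RPMI-1640 with 10% FBS, seeded at 125,000 cells/well and left 24 h. They were washed with pH 6.0 uptake buffer and exposed 2 h at 37 °C to test compound (2-fold dilutions, 4 to 0.25 mmol/L, in that buffer); buffer alone served as 100% viability. Cells were washed twice and recovered 24 h in medium.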

Capan-2 cells = assay: Cell proliferation; assay type: cell-based; conditions: Homo sapiens, Capan-2, pH 6, read-out: GI50 Capan-2
In short: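 Capan-2 cells (passages 50-54) in antibiotic-free RPMI-1640 plus 10% FBS were plated at 125,000 per well and allowed 24 h to attach. After a rinse with pH 6.0 uptake buffer, they received test compound in the same buffer (twofold series, 4 to 0.25 mmol/L; buffer-only wells as 100% viability) for 4 h at 37 °C. Two washes and 24 h recovery in medium followed.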

[6] = read-out: IC50 [3H]Gly-Sar uptake inhibition Caco-2, Caco-2 cells, 10 μmol/L Gly-Sar, 30 min, mean ± SD, n = 3
[7] = read-out: IC50 [3H]Gly-Sar uptake inhibition AsPC-1, AsPC-1 cells, 10 μmol/L Gly-Sar, 30 min, mean ± SD, n = 3
[8] = read-out: IC50 [3H]Gly-Sar uptake inhibition Capan-2, Capan-2 cells, 10 μmol/L Gly-Sar, 30 min, mean ± SD, n = 3

t1/2 buffer pH 7.4 (Chemical stability) [min]	t1/2 human plasma [1] [min]	t1/2 cell homogenates Caco-2 (Caco-2 cell homogenates) [min]	t1/2 cell homogenates AsPC-1 (AsPC-1 cell homogenates) [min]	t1/2 cell homogenates Capan-2 (Capan-2 cell homogenates) [min]	t1/2 in the presence of thymidine phosphorylase (thymidine phosphorylase) [min]	IC50 (PEPT1 [2]; [6]) [µM]	IC50 (PEPT1 [3]; [7]) [µM]	IC50 (PEPT1 [4]; [8]) [µM]	effect of verapamil on permeability in Capan-2 cells (Capan-2 cell monolayers)	IC50 (PEPT1 [2]) [µM]	IC50 (PEPT1 [3]) [µM]	IC50 (PEPT1 [4]) [µM]	Papp at 2 h, 0.1 mM [5] [×10⁻⁶ cm/s]	GI50 (AsPC-1 cells) [µM]	Compound	GI50 (Capan-2 cells) [µM]
104.7 ± 7.0	76.0 ± 14.1	57.6 ± 9.3	51.6 ± 4.2	56.2 ± 12.8	>500	2880 ± 10	1030 ± 80	460 ± 20	–	–	–	–	–	–	5′-L-Valyl-L-phenylalanyl-floxuridine	–
85.5 ± 3.2	72.1 ± 15.0	24.1 ± 2.0	27.6 ± 5.8	49.7 ± 5.6	250 ± 54	2280 ± 590	2710 ± 530	2790 ± 80	–	–	–	–	–	–	NCC(=O)OC[C@H]1O[C@@H](n2cc(F)c(=O)[nH]c2=O)C[C@@H]1O [5′-L-glycyl-floxuridine]	–
33.5 ± 2.4	9.5 ± 0.5	20.5 ± 1.1	25.1 ± 5.8	18.7 ± 1.4	223 ± 54	390 ± 10	290	440 ± 20	–	–	–	–	–	–	CC[C@H](C)[C@H](N)C(=O)NCC(=O)OC[C@H]1O[C@@H](n2cc(F)c(=O)[nH]c2=O)C[C@@H]1O [5′-L-isoleucyl-L-glycyl-floxuridine, 5′-L-Isoleucyl-L-glycyl-floxuridine]	–
1194.5 ± 660.6	271.4 ± 3.2	192.3 ± 31.8	198.0 ± 70.2	139.9 ± 15.3	>500	720 ± 30	4120 ± 1750	2380 ± 120	–	–	–	–	–	–	CC[C@H](C)[C@H](N)C(=O)OC[C@H]1O[C@@H](n2cc(F)c(=O)[nH]c2=O)C[C@@H]1O [5′-L-isoleucyl-floxuridine]	–
23.2 ± 4.1	6.7 ± 0.3	4.1 ± 0.1	3.6 ± 0.8	3.9 ± 1.1	138 ± 11	3800 ± 600	510 ± 30	340 ± 10	–	–	–	–	–	–	CC(C)C[C@H](N)C(=O)NCC(=O)OC[C@H]1O[C@@H](n2cc(F)c(=O)[nH]c2=O)C[C@@H]1O [5′-L-leucyl-L-glycyl-floxuridine, 5′-L-Leucyl-L-glycyl-floxuridine]	–
83.2 ± 1.7	82.4 ± 8.7	3.2 ± 0.2	2.0 ± 0.1	4.7 ± 2.1	–	3510 ± 110	2600 ± 160	1450 ± 70	–	–	–	–	–	–	CC(C)C[C@H](N)C(=O)OC[C@H]1O[C@@H](n2cc(F)c(=O)[nH]c2=O)C[C@@H]1O [5′-L-leucyl-floxuridine]	–
132.1 ± 10.2	9.7 ± 0.8	6.3 ± 0.6	10.2 ± 0.3	4.3 ± 0.9	119 ± 30	780 ± 560	880 ± 220	790 ± 20	–	–	–	–	–	–	N[C@@H](Cc1ccccc1)C(=O)NCC(=O)OC[C@H]1O[C@@H](n2cc(F)c(=O)[nH]c2=O)C[C@@H]1O [5′-L-phenylalanyl-L-glycyl-floxuridine, 5′-L-Phenylalanyl-L-glycyl-floxuridine]	–
233.9 ± 6.6	80.6 ± 3.7	103.8 ± 55.5	59.7 ± 1.4	42.8 ± 0.0	>500	660 ± 250	610 ± 180	1200 ± 160	not affected	–	–	–	–	–	N[C@@H](Cc1ccccc1)C(=O)N[C@@H](Cc1ccc(O)cc1)C(=O)OC[C@H]1O[C@@H](n2cc(F)c(=O)[nH]c2=O)C[C@@H]1O [5′-L-phenylalanyl-L-tyrosyl-floxuridine, 5′-L-Phenylalanyl-L-tyrosyl-floxuridine]	–
187.0 ± 19.0	62.8 ± 0.8	11.1 ± 9.9	11.8 ± 1.7	3.0 ± 0.1	>500	1990 ± 820	1970 ± 90	3710 ± 2130	–	–	–	–	–	–	N[C@@H](Cc1ccccc1)C(=O)OC[C@H]1O[C@@H](n2cc(F)c(=O)[nH]c2=O)C[C@@H]1O [5′-L-phenylalanyl-floxuridine]	–
304.0 ± 33.3	131.5 ± 54.1	9.4 ± 0.5	18.7 ± 6.7	5.2 ± 2.4	–	1880 ± 180	2910 ± 380	2410 ± 280	–	–	–	–	–	–	CC(C)[C@H](N)C(=O)OC[C@H]1O[C@@H](n2cc(F)c(=O)[nH]c2=O)C[C@@H]1O [5′-L-valyl-floxuridine]	–
–	–	–	–	–	–	–	–	–	–	8430 ± 2660	6630 ± 1520	16100 ± 6710	0.69 ± 0.1	> 4000	O=c1[nH]c(=O)n([C@H]2C[C@H](O)[C@@H](CO)O2)cc1F [floxuridine, 5-fluoro-2′-deoxyuridine, reference compound]	> 4000
–	–	–	–	–	–	–	–	–	–	–	–	–	–	–	NCC(=O)N1CCC[C@H]1C(=O)O [glycylproline (Gly-Pro), glycylproline] (H-Gly-Pro-OH)	29500 ± 6500
–	–	–	–	–	–	–	–	–	–	–	–	–	–	–	CN(CC(=O)O)C(=O)CN [glycylsarcosine (Gly-Sar), glycylsarcosine] (H-Gly-[Sar]-OH)	25700 ± 8100
